HEK293 NFkB inh: inhibitors of PMA/ionomycin-induced NF-kB reporter, primary screen, antigen receptor NF-kB inhibitor project, cell-based, HEK-293 luciferase reporter, luminescence; inhibition, % at 3 µM; 0.21% of 62,000 active; HEK-293 NF-kB luciferase reporter; AID 465, 2006;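 active means inhibition above the mean of all tested compounds plus 3 SD, cut at about 40% in these data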;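 further: 0% = stimulated DMSO wells and 100% = 10 µM reference inhibitor 5653914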
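Timing: 1 h pretreatment, 16 h stimulation, 37 °C; system: HEK-293 cells with stable firefly luciferase reporter driven by four HIV NF-kB elements; doses: 3 µM once, 0.30% DMSO; measured by: luciferase luminescence; control set: DMSO and 10 µM reference inhibitor; repeats: single test; reagent: PMA plus ionomycin mix as NF-kB-activating stimulus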
Htt clearance: clearance of mutant huntingtin inclusions, primary screen, imaging, HeLa Exon1htt(103Q)mCFP, confocal imaging. aggregate imaging; zero = plate's median compound well. inhibition, % at 1.5 µM. 0.42% of 47,000 active. AID 853, 2007;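 active means inhibition of aggregate fluorescence above about 70%, also judged a hit by eye on the cell image, limit read from the data, passing the limit was not always enough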;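 further: cells exposed to compound for three days before fixation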
M1 ag: M1 muscarinic receptor agonists, primary screen, CHO-M1 cells, Fluo-4 calcium, agonist mode. Muscarinic acetylcholine receptor M1. 3% of 64,000 active. B-score at 10 µM. AID 626, 2007. Fluo-4 calcium fluorescence; stronger effect = higher value;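 active means fluorescence rise, raw or as B-score row- and column-corrected plate score, outside the 99.7% band of its plate's samples, either direction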
M1 antag: antagonists of rat M1 muscarinic receptor. Muscarinic acetylcholine receptor M1 (Rattus norvegicus), P08482. CHO-M1 cells, Fluo-4 calcium, ACh EC80 antagonist mode; stronger effect = lower value. B-score at 10 µM. 3.4% of 64,000 active. AID 628, 2007;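 active means calcium fluorescence response, raw or row-and-column corrected B-score, differing from the plate sample mean either way at a set confidence level, mostly lower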
Jurkat viability: cytotoxicity toward Jurkat T cells, primary screen, cytotoxicity control, cell-based, Jurkat E6.1, 60K MLSMR library; Jurkat E6.1 viability, ATP luminescence, 48 h; inhibition, % at 4 µM; 1.2% of 56,000 active; AID 463, 2006;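 active means inhibition above the mean inhibition of all tested compounds plus 3 SD, cut at about 28% in these data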
D1 allo mod: D1 CRE-luciferase signal change, two-sided – cell-based, HEK293 D1, dopamine EC30, D1 allosteric modulator project, primary screen | D(1A) dopamine receptor (Homo sapiens), P21728 | dopamine EC30 potentiation; actives deviate in either direction | B-score at 10 µM | 5.9% of 58,000 active;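 active means luminescence count or its row- and column-corrected plate score outside the 99.7% band of the plate's sample wells, on either side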
Target sequence (P21728 whole entry, looked up): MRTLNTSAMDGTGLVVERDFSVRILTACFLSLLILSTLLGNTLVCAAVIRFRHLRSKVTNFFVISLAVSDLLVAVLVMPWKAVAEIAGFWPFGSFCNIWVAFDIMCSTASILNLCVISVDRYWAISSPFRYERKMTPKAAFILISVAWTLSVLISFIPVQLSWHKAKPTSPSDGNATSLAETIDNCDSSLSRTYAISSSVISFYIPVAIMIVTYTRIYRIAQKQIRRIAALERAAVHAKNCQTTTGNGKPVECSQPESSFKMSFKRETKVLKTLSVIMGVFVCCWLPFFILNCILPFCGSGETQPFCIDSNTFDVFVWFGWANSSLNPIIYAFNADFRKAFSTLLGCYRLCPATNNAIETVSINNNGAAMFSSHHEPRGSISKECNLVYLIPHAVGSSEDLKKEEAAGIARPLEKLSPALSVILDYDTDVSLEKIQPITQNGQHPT
Numbers without * were called inactive; i = inactive; ? = inconclusive; nt = not tested or not shown. Hits are enriched below; roughly 9.5% of the tested compounds scored in any of these assays.

SMILES	HEK293 NFkB inh	Htt clearance	M1 ag	M1 antag	Jurkat viability	D1 allo mod
c1csc(-c2csc3nc(CN4CCOCC4)nc(NCc4ccc5c(c4)OCO5)c23)c1	9	nt	-0.53	-0.89	7	0.9
Cc1ccc(OCCn2cc(/C(N)=N/O)c3ccccc32)cc1C	11	8	-0.02	1.3	10	-3.1*
CC1=C(C)C(=O)NC(Nc2nc(C)c3cc(C)cc(C)c3n2)N1 (centres undefined)	1	-28	0.9	-1.7	-1	-3.2*
Oc1[nH]c2ccccc2c1C=Nc1ccc2c(c1)OCO2	-52	nt	-0.49	-0.17	-5	-4.4*
CCOc1ccc(C2N(c3ccc(F)cc3)C(=O)C3CCCN32)cc1OC (centres undefined)	-5	53	-1.2	-0.76	-2	0.79
CC1=C(C)CS(=O)N(S(=O)(=O)c2ccc(Cl)cc2)C1 (centres undefined)	-9	-15	-0.91	0.049	69*	-0.29
CCCCNS(=O)(=O)C1CCS(=O)(=O)C1 (centres undefined)	nt	6	nt	nt	nt	nt
CCOC(=O)c1[nH]c(C)c(C(=O)Nc2cc(OC)ccc2OC)c1C	29	i	0.17	0.18	80*	1.9
O=c1[nH]c2ccccc2n1CCCSCCCn1c(=O)[nH]c2ccccc21	18	nt	3.2	-0.77	9	nt
Cn1c(=O)cc(OCC(=O)NCCCN2CCN(c3cccc(Cl)c3)CC2)c2ccccc21	6	nt	-1	0.18	8	-5.3*
CCN(CC)S(=O)(=O)c1cc(C(=O)Nc2ccncc2)ccc1Cl	17	21	-1.1	0.49	48*	-0.0098
CCc1sc(C(=O)NCc2cc(C)n(C)n2)cc1Br	15	nt	-5.1*	-0.038	16	-0.24
COc1ccccc1C1CC(=O)Nc2cc3c(cc21)OCCO3 (centres undefined)	32	?	-0.012	0.032	92*	-2
CC1Cc2cc(/C(O)=C3\C(=O)C(=O)N(CCN(C)C)C3c3ccccc3F)ccc2O1 (centres undefined)	11	80*	-0.12	0.2	-2	nt
O=C(CCCOc1ccccc1)N1CCN(c2ccccn2)CC1	-8	-38	-0.2	-0.82	-1	-2.9*
N#Cc1c(NC(=O)CSc2nc(-c3ccco3)cc(C(F)(F)F)n2)sc2c1CCCC2	4	nt	0	0.11	0	0.61
Cc1ccc(S(=O)(=O)N2CCN(C(=O)CCC(=O)N3CCc4ccccc43)CC2)cc1	13	nt	1.1	-3.3*	nt	-0.33
O=C(Nc1ccc(CN2CCOCC2)cc1)c1cc2ccccc2o1	-22	nt	0.087	0.52	0	-4.9*
NCCCCCNC(=O)/C=N\O	-5	nt	-0.7	-0.22	-7	-0.73
CCn1ccc(C(=O)NC2=C(C#N)CCC2)n1	nt	1	nt	nt	nt	nt
CN1CCN(C(=O)c2cc3nc(-c4ccc(Cl)cc4)cc(C(F)(F)F)n3n2)CC1	9	3	-1.7	0.87	6	-3.7*
CCC(NC(=O)Nc1cc(OC)c(OC)c(OC)c1)(C(F)(F)F)C(F)(F)F	nt	3	0.016	2.4*	nt	-0.26
O=C(Nc1cccc(-c2cn3cccnc3n2)c1)c1ccc(Br)o1	7	nt	2	-1.2	nt	0.75
Cn1cc(/C=N/n2cnc3scc(-c4ccc(Cl)cc4)c3c2=O)c2ccccc21	40*	nt	-0.086	0.026	96*	0.86
COc1ccc(C)cc1Nc1cc(C)nc2nc(C)nn12	-3	nt	-0.15	-0.92	36*	0.46
SMILES	HEK293 NFkB inh	Htt clearance	M1 ag	M1 antag	Jurkat viability	D1 allo mod
CCOc1ccc(-c2nc(CSCC(=O)NCc3ccco3)c(C)o2)cc1	83*	nt	0.63	-0.054	1	-1.7
Cc1ccc(S(=O)(=O)Nc2cccc3ncccc23)s1	15	-39	0.52	-0.16	31*	nt
CCOc1ccc(N(CC(=O)Nc2ccccc2C)S(=O)(=O)c2c(C)noc2C)cc1	36	nt	-0.073	-0.1	91*	-0.28
COc1cc(OC)c(OC)cc1CN1CCN(c2ccccc2OC)CC1	0	26	-0.034	-0.7	7	-3.7*
O=C(OCc1nnc(-c2ccccc2)o1)c1cn(-c2ccccc2)nc1-c1ccccc1	-4	nt	-0.36	-0.18	nt	nt
C/C(=N/Oc1nc(C)cc(C)n1)c1ccc(F)cc1	nt	-17	nt	nt	nt	nt
Cc1ccc2nc3c(cc(C#N)c(=N)n3CC3CCCO3)c(=O)n2c1 (centres undefined)	18	nt	9*	-1.4	8	1.6
Cc1nc2ccccc2c2oc(C(=O)NCC3COc4ccccc4O3)cc12 (centres undefined)	6	nt	1.2	-0.29	24	-3.5*
COc1ccc(C2C(C(=O)NCc3ccccc3)=C(C)Nc3ncnn32)cc1OC (centres undefined)	24	nt	0.17	0.11	12	-0.73
N#Cc1nc(COc2ccc(F)cc2)oc1N1CCN(Cc2ccccc2)CC1	22	nt	0.019	0.11	2	-2.4
CC(=O)Nc1ccc2ccc3cccc4ccc1c2c34	nt	-37	nt	nt	nt	nt
CCCNC(=O)c1cccc(Cn2nc(C)c(Br)c2C)c1	4	nt	-1.2	-0.36	-1	-1.7*
O=C(Cn1ncn2c(cc3ccccc32)c1=O)NCCC1=CCCCC1	11	10	0.31	-0.29	0	0.71
CCN1CCCC1CNC(=O)CS(=O)(=O)Cc1nc(-c2ccccc2C)oc1C (centres undefined)	10	?	-1.6	-0.071	7	-0.66
O=C(OCc1nnc(-c2ccccc2)o1)C1CCN(S(=O)(=O)c2cccs2)CC1	13	nt	-1	1.2	9	0.19
CCOc1ccccc1C1C(C(=O)Nc2ccccc2OC)=C(C)Nc2nnnn21 (centres undefined)	19	nt	0.12	-0.23	2	-0.33
CC(C)C(=O)NC(NC(=S)Nc1cccc2cccnc12)C(Cl)(Cl)Cl (centres undefined)	nt	3	nt	nt	nt	nt
CCOC(=O)CCc1c(C)nc2c(c(C)nn2C(C)(C)C)c1C	11	nt	0.45	2.6*	4	nt
CCOC(=O)N1CCc2c(sc(NC(=O)c3ccc(Cl)s3)c2C(N)=O)C1	13	nt	5.3*	-0.042	13	0.25
Cc1nnc2ccc(N3CCC(C(N)=O)(N4CCCCC4)CC3)nn12	10	nt	1.6	0.069	7	-0.0046
CCN1CCN(c2nc(-c3cccnc3)nc3ccccc23)CC1	12	nt	0.4	-0.34	11	-4.3*
COc1ccc(N2CS(=O)(=O)/C(=C/N(C)C)C2=O)cc1	nt	36	nt	nt	nt	nt
O=C(NCCC1=CCCCC1)C1COc2ccccc2O1 (centres undefined)	13	nt	nt	nt	-5	1.1
CCCCn1c(SCc2c(C)noc2C)nc2cc(S(N)(=O)=O)ccc21	42*	nt	0.46	-0.17	10	nt
